Compounds with a hit are over-represented: about 5.7% of the library has one in this group of screens.
Mdm2-MdmX inh: disrupts the human Mdm2-MdmX interaction; AID 485346; inhibition, % at 8 µM; SaOS-2 split-luciferase Mdm2/MdmX complementation, luminescence; 330,000 tested, 3% active;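 active = inhibition of at least 50% at 8 µM in the primary screen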
Target sequence (O15151 whole entry, looked up): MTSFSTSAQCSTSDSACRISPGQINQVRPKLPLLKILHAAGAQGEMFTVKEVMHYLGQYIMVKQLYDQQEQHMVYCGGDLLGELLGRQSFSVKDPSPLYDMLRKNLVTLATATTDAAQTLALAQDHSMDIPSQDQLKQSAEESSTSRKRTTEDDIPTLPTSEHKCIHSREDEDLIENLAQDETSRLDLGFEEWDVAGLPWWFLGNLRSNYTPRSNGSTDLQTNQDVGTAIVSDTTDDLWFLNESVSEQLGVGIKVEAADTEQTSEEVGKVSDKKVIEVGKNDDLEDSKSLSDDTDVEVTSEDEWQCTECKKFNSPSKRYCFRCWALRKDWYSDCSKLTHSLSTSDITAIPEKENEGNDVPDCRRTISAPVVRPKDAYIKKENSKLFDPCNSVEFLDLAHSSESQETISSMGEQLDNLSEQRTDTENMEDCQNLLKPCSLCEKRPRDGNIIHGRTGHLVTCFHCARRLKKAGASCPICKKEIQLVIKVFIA
Target sequence (Q00987 whole entry, looked up): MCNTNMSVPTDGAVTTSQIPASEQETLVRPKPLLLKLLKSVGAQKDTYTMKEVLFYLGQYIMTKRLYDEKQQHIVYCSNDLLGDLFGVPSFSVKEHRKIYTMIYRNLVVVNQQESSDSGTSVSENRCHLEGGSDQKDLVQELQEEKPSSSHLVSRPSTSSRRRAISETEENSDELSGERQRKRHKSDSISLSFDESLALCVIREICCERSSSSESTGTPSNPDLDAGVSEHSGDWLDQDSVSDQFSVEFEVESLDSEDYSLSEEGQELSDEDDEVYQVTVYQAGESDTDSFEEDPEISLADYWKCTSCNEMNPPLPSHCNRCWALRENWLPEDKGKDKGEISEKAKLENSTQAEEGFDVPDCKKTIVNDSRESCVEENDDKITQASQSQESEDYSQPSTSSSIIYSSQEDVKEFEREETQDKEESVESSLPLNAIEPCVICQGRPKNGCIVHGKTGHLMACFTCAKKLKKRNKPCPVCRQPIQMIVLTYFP
CSC inhib: blocks cancer stem cells; cancer stem cell-like cells viability, luminescence; inhibition, % at 7.5 µM; 300,000 tested, 1.1% active; in the data active = inhibition above about 75%; inconclusive = no clear call, values can overlap the other calls; tested in HMLE shEcad cells
T cruzi repl: T. cruzi replication inhibition; 300,000 tested, 1.4% active; inhibition, % (test concentration not listed); T. cruzi beta-gal in NIH3T3, luminescence, 90 h;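 active = mean inhibition across valid replicates above about 55%, limit read from the data; inconclusive = mean below that limit but half or more replicates reach it; inactive = mean below it, under half of replicates reach it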;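 also: signal also drops with host cell toxicity which is not excluded here; higher percent means less beta-gal luminescence so fewer parasites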
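Assay system: NIH/3T3 host cells with β-galactosidase reporter T. cruzi; input: 5,000 host fibroblasts per well; compound: single 50 nL compound addition per well in DMSO; timing: ≥90 h infection period, 3 h prior cell attachment; measured by: GalScreen β-gal luminescence, detergent lysis, 60 min; evaluation: percent inhibition of parasite-derived β-gal signal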
Beta apoptosis: blocks beta cell apoptosis | 300,000 tested, 0.8% active | INS-1E cytokine-induced death, ATP luminescence, 48 h; percent of positive-control rescue, neutral wells zero | protection from apoptosis, % (no concentration beside the values) | AID 435005;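 active = Every replicate reaches about 75%, or at least half do and their mean reaches it too, limit read from the data; inconclusive = At least half of replicates reach the limit but their mean does not; inactive = Under half of replicates reach the limit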;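 also: higher means more ATP so stronger rescue from cytokine killing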
Calb FLC: affects C. albicans growth with fluconazole; 300,000 tested, 0.57% active; growth inhibition, % (no concentration beside the values); C. albicans CaCi-2 (fluconazole-resistant clinical isolate) + fluconazole, Alamar Blue growth, 48 h;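 active = growth inhibition above about 58% in most replicates, limit read from the data, passing the limit was not always enough; inconclusive = exactly half the replicates above a set limit; inactive = most replicates below a set limit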;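 also: all wells also contain fluconazole at 8 µg/ml as a sub-toxic cotreatment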
SKKanGAS inh: blocks kanamycin growth of S. pyogenes SKKanGAS strain; AID 1662; BacTiter-Glo, 6 h; 300,000 tested, 1.3% active; inhibition, % at 7.5 µM;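 active = mean replicate score, as percent of positive control median, at least 50; inconclusive = mean below 50 but one replicate at or above 50; inactive = mean and every replicate below 50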;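 also: strain carries kanamycin resistance gene driven by streptokinase promoter and grows in 40 µg/ml kanamycin; loss of luminescence reflects streptokinase promoter inhibition or plain growth inhibition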
Mdm2-MdmX conf: confirmation of human Mdm2/MdmX interaction inhibitors; shares compounds with Mdm2-MdmX inh; Mdm2-MdmX binding, luminescent assay; inhibition, % at 8 µM; 10,000 tested, 55% active; in the data active = inhibition above about 40%
FLuc counter: full-length luciferase inhibition in Mdm2/MdmX counter-screen | SaOS-2 full-length luciferase counterscreen, luminescence | inhibition, % at 8 µM | 6,200 tested, 77% active | shares compounds with Mdm2-MdmX inh;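 active = mean inhibition at 8 µM reaching about 37%, which flags the compound as non-specific, limit read from the data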;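 also: p53-null SaOS-2 cells with luciferase driven by a doxycycline-inducible promoter; compound on cells about two nights before reading with doxycycline added after day one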
Of the large screens only hits and unclear results are named; the others gave an inactive call (follow-up assays come after a bar, where shown).

COc1cc(C(=O)N/N=C/c2ccsc2C)cc(OC)c1OC	Mdm2-MdmX inh 77, CSC inhib 76 | Mdm2-MdmX conf 67 | FLuc counter 89
COc1ccc(-c2cc3c(=O)n(CC(=O)NCc4ccc(Cl)cc4)ncn3n2)cc1	Mdm2-MdmX inh 64 | Mdm2-MdmX conf inactive
Cc1cc[n+](CC[n+]2ccc(C)cc2)cc1	none
COCCn1c(C)cc(C2=NNC(=NC3CC3)SC2)c1C	Mdm2-MdmX inh 94.7 | Mdm2-MdmX conf 93.8 | FLuc counter 53.1
O=C(CN1C(=O)/C(=C\c2cccc(F)c2)Oc2ccccc21)N1CCN(c2ccccn2)CC1	none
CCOC(=O)N1CCN(c2ncnc3c2[nH]c2ccc(OC)cc23)CC1	none
COC(=O)c1ccc2nc(NC(=O)C(C)C)sc2c1	none
COc1ccc(NC(=O)c2cc(-c3cc(Cl)ccc3O)n[nH]2)c(OC)c1	Mdm2-MdmX inh 69 | Mdm2-MdmX conf inactive
C=CCNc1nc2c(c(=O)[nH]c(=O)n2C)n1CC(O)COc1ccc2ccccc2c1 (configuration not stated)	Mdm2-MdmX inh 59 (no result: CSC inhib, Beta apoptosis) | Mdm2-MdmX conf inactive
C=CCn1c(CNc2ccc(C)cc2)nnc1SCC(=O)N/N=C/c1ccc(O)cc1O	Mdm2-MdmX inh 57.1, CSC inhib 105.7 | Mdm2-MdmX conf 56.4 | FLuc counter inactive
COc1ccc(-c2sc3ccc(OC)cc3c2-c2ccc(OCCN3CCOCC3)cc2)cc1	none (no result: CSC inhib, T cruzi repl, Beta apoptosis, Calb FLC, SKKanGAS inh)
Oc1ccc(CCNc2c3ccccc3nc3ccccc23)cc1O	Mdm2-MdmX inh 64.0, CSC inhib 76.1 | Mdm2-MdmX conf 51.2 | FLuc counter 76.2
Cc1ccc(/C(N)=N/OC(=O)c2cccc(Cn3cc(C(F)(F)F)ccc3=O)c2)cc1	Mdm2-MdmX inh 89, Beta apoptosis 99 | Mdm2-MdmX conf 50 | FLuc counter 76
COc1cccc(CC(=O)Nc2cc(S(=O)(=O)N3CCOCC3)ccc2N2CCN(C)CC2)c1	none (no result: CSC inhib, T cruzi repl, Calb FLC, SKKanGAS inh)
O=C(NCC1CCCO1)c1cccc2c1C(=O)c1ccc(N3CCC(Cc4ccccc4)CC3)cc1S2(=O)=O (configuration not stated)	Mdm2-MdmX inh 53.7 (no result: CSC inhib, T cruzi repl, Calb FLC, SKKanGAS inh) | Mdm2-MdmX conf inactive
FC(F)(F)c1cc(CO[C@@H]2CCCN[C@@H]2c2ccccc2)cc(C(F)(F)F)c1	Mdm2-MdmX inh 59.0 (no result: T cruzi repl, Calb FLC, SKKanGAS inh) | Mdm2-MdmX conf inactive
O=C(COC(=O)c1ccc(Cl)nc1)Nc1cccnc1Cl	none (no result: Calb FLC)
O=C(O)C1CCCN(S(=O)(=O)c2ccc(-c3ccc(=O)[nH]n3)s2)C1 (configuration not stated)	none
CCOc1ncccc1C(=O)Nc1cc(S(=O)(=O)N(CC)CC)ccc1N1CCOCC1	none (no result: T cruzi repl, Calb FLC, SKKanGAS inh)
Cc1cc(C)c(OCCOCCN(C)C)c(Br)c1	none
COc1ccc(OC)c(N(CC(=O)NN=C2CCN(C)CC2)S(=O)(=O)c2ccccc2)c1	none (no result: Beta apoptosis)
CCn1c(CC(=O)Nc2ccccc2F)nnc1SCC(=O)Nc1nncs1	none
CC(C)=NOc1cc(NC(=O)CCl)cc([N+](=O)[O-])c1	Mdm2-MdmX inh 95 | Mdm2-MdmX conf 70 | FLuc counter 56
CC(=O)c1sc(NC(=O)CCN2C(=O)c3ccccc3C2=O)nc1C	none
CN(C)c1cc[n+](CC[n+]2ccc(N(C)C)cc2)cc1	none
CN(C)S(=O)(=O)c1ccc(C(=O)Nc2nnc(-c3ccc4c(c3)CCCC4)o2)cc1	Mdm2-MdmX inh 60.4, SKKanGAS inh 94.3 | Mdm2-MdmX conf inactive
NCC12CC3CC(C1)CC(c1ccc(Cl)cc1)(C3)C2	Mdm2-MdmX inh 96, T cruzi repl 64, Calb FLC inconclusive | Mdm2-MdmX conf inactive
Cn1c(C(=O)N[C@@H](C(=O)O)c2ccccc2)cc2cc(F)ccc21	none
COc1cccc(Sc2ccccc2/C=N/NC(N)=O)c1	Mdm2-MdmX inh 53 | Mdm2-MdmX conf 67 | FLuc counter 58
CC(NCc1ccc(OCC(N)=O)cc1)C12CC3CC(CC(C3)C1)C2 (configuration not stated)	none (no result: Beta apoptosis)
CC(=O)N[C@@H](Cc1c[nH]c2ccccc12)C(=O)NC1CCCc2ccccc21 (some centres not stated)	none
COc1cc(OC)cc(C(=O)NC(=S)Nc2cc3oc4ccccc4c3cc2OC)c1	Mdm2-MdmX inh 72.2 (no result: CSC inhib) | Mdm2-MdmX conf inactive
CCN(Cc1ccc(OC)c(F)c1)C(=O)/C=C/c1ccc(S(=O)(=O)N2CCOCC2)cc1	none (no result: T cruzi repl, Calb FLC, SKKanGAS inh)
O=c1nc(Nc2ccc(OCc3ccccc3)cc2)sc2ncccc12	Mdm2-MdmX inh 69 | Mdm2-MdmX conf 82 | FLuc counter inactive
COCC(=O)N1CCC(Oc2ccc(C(=O)N(C)Cc3nccs3)cc2)CC1	none
O=C(c1ccco1)N1CCN(c2ncnc3c2[nH]c2ccccc23)CC1	none (no result: CSC inhib, Beta apoptosis)
CCOc1ccccc1NC(=O)COC(=O)CN1C(=O)NC(C)(C)C1=O	none (no result: T cruzi repl, Calb FLC, SKKanGAS inh)
CCC(=O)Nc1ccc(S(=O)(=O)N2CCc3ccccc32)cc1	none
C=CCc1cccc(/C=N/NC(=O)C(C)Nc2ccc(C)cc2)c1O (configuration not stated)	Mdm2-MdmX inh 70 | Mdm2-MdmX conf 67 | FLuc counter 42
CCCCn1nc(C(=O)N(CC)CC(=O)Nc2c(F)cccc2F)c2ccccc2c1=O	none (no result: T cruzi repl, Calb FLC, SKKanGAS inh)
N#Cc1c(C(F)(F)F)cc(-c2ccc(F)cc2)nc1SCC(=O)O	none
COC(=O)Nc1ccc(S(=O)(=O)N2CCCCC2)cc1	none
COc1ccc(C2=Nn3c(nnc3-c3cccnc3)SC2)cc1OC	Mdm2-MdmX inh 51, Calb FLC inconclusive | Mdm2-MdmX conf inactive
COc1ccc(OC)c(NC(=O)CSc2nnnn2-c2ccc3c(c2)OCO3)c1	Mdm2-MdmX inh 58 | Mdm2-MdmX conf inactive
CCN1C(=O)[C@@H]2[C@@H](c3ccc(-c4ccc(Cl)c(Cl)c4)c(OC)c3)N3CCCC[C@@]3(C(=O)OC)[C@@H]2C1=O	Mdm2-MdmX inh 53 | Mdm2-MdmX conf inactive
O=C(CCCOc1ccc(Cl)cc1)NC1CCCCC1	none
COc1ccc(CNC(=O)c2ccc3ccccc3n2)cc1	none

Assay outcomes: PubChem, several laboratories
